Compounds with a hit are over-represented: about 4.6% of the library has one in this group of screens.
Rtt109 Vps75: inhibitors of C. albicans Rtt109/Vps75 HAT, primary screen, biochemical, ThioGlo CoA-SH fluorescence, plate reader; 0.16% of 330,000 active; inhibition, % at 34.9 µM; AID 540336, 2011; Histone acetyltransferase RTT109 (Candida albicans (strain SC5314 / ATCC MYA-2876)), …; purified Rtt109/Vps75, 4 h;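 active = inhibition of at least 50% in every replicate; inconclusive = best replicate reaches 50% inhibition but some replicates fall short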
PfM18AAP inh: PfM18AAP inhibitors, malaria aminopeptidase, primary screen, biochemical, QFRET, recombinant enzyme. M18 aspartyl aminopeptidase (Plasmodium falciparum 3D7). H-Glu-NHMec fluorogenic cleavage. inhibition, % at 7.35 µM. 1.2% of 290,000 active. AID 1822, 2009;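 active = inhibition above the campaign mean inhibition over all tested compounds plus 3 SD, cut at about 28% in these data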
FAS TE block: FAS thioesterase domain inhibitors, primary screen, biochemical, fluorescence intensity, uHTS; Fatty acid synthase (Homo sapiens), P49327; recombinant FAS-TE, OMFH fluorogenic substrate, fluorescence endpoint; inhibition, % at 15 µM; 0.67% of 360,000 active; AID 602261, 2012;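 active = compounds whose normalised, plate-corrected inhibition of enzyme fluorescence in the single-dose primary screen is 50% or more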
UCH37 inh: inhibitors of human UCH37 deubiquitinase, primary screen, biochemical, Ub-AMC cleavage, fluorescence | AID 588478, 2011 | 0.33% of 330,000 active | purified proteasome/UCH37 | inhibition, % (concentration not given with the values);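 active = mean inhibition over replicate wells above about 20%, limit read from the data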
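Material: Human UCH37 enzyme supplied as purified proteasome complex | Schedule: 30 min preincubation with enzyme, 25 min cleavage at room temperature | Detection: AMC fluorescence 355/460 nm | Measure: % inhibition of Ub-AMC cleavage fluorescence | Controls: Wells without proteasome as full block, compound-free enzyme plus substrate as uninhibited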
ALR inh: inhibitors of human ALR sulfhydryl oxidase, primary screen, biochemical, H2O2 detection, HRP-luminol luminescence, single point. FAD-linked sulfhydryl oxidase ALR (Homo sapiens), P55789. 3.8% of 290,000 active. purified ALR, DTT oxidation. inhibition, % (no concentration beside the values);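 active = mean replicate inhibition above about 79%, with every replicate also reaching it, limit read from the data; inconclusive = only one of the two criteria met; inactive = mean below limit and not every replicate reaching it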
Target sequence (P55789 whole entry, looked up): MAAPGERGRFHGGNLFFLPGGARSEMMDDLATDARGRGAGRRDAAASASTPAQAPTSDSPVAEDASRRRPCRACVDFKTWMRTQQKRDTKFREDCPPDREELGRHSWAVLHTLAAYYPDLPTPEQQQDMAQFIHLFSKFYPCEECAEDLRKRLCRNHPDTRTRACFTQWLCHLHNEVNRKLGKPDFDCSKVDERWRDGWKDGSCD
HDAC3 inhib: HDAC3 deacetylase inhibitors, primary screen, biochemical, fluorescence, cell-free homogeneous; Histone deacetylase 3 (Homo sapiens), O15379; recombinant HDAC3, fluorogenic peptide/trypsin coupled; inhibition, % at 8.3 µM; 0.15% of 320,000 active; AID 2718, 2010; in the data active = inhibition above about 26%, passing the limit was not always enough; inconclusive = no clear call, values can overlap the other calls
Target sequence (O15379 whole entry, looked up): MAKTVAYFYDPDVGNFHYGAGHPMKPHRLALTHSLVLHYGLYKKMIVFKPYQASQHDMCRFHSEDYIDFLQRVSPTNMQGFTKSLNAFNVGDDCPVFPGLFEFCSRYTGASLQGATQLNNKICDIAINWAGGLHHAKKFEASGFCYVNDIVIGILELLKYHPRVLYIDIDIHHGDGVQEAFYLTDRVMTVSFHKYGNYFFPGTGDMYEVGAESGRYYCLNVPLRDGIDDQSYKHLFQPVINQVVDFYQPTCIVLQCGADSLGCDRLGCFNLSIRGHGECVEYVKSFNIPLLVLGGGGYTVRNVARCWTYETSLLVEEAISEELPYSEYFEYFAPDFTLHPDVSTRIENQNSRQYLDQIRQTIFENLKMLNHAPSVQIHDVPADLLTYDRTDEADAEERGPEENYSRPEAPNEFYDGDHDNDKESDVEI
Hits are given with their value; i = inactive; ? = inconclusive; nt = no result shown.

SMILES | Rtt109 Vps75 | PfM18AAP inh | FAS TE block | UCH37 inh | ALR inh | HDAC3 inhib
COc1cccc(Sc2ccccc2C=NNC(N)=O)c1 | nt | nt | nt | i | nt | nt
CC1CCCN(S(=O)(=O)c2ccc(C(=O)Nc3nnc(C4CC4)o3)cc2)C1 (stereo unspecified) | i | i | i | i | i | i
O=C1CC(Nc2ccc3ccccc3c2)C(=O)N1Cc1ccccc1 (stereo unspecified) | i | i | i | i | i | i
CCOc1ccc(-c2nc(CSCC(=O)N3CCN(c4cccc(OC)c4)CC3)c(C)o2)cc1 | i | i | i | i | 99 | i
CCNc1nc(CC)nc2c1oc1ccccc12 | i | i | i | i | i | i
Cc1onc(-c2ccccc2Cl)c1C(=O)NC1CCS(=O)(=O)C1 (stereo unspecified) | i | i | i | i | 96 | i
O=C1CC(c2ccc(O)c(O)c2)Oc2cc(O)cc(O)c21 (stereo unspecified) | i | nt | i | i | 99 | i
Cc1cccc(NC(=S)NNC(=O)c2cccc([N+](=O)[O-])c2)c1 | i | i | i | i | i | i
Cc1nn(-c2ccccc2)c(Cl)c1C=NNC(=O)c1nn(C)cc1[N+](=O)[O-] | nt | nt | nt | i | nt | nt
COc1ccc(C=Nn2c(-c3cc(C)[nH]n3)n[nH]c2=S)cc1OC | nt | nt | nt | i | nt | nt
CCOC(=O)C1CCN(S(=O)(=O)c2cccc(-c3cn4cc(Cl)ccc4n3)c2)CC1 | i | i | i | i | 99 | i
O=C(CSCc1ccccc1)N1CCN(Cc2ccc3c(c2)OCO3)CC1 | i | i | i | i | i | i
Cc1onc(-c2ccccc2Cl)c1C(=O)Nc1ncn[nH]1 | i | 54 | i | i | i | i
Cc1ccc(NC(=O)Nc2cccs2)cc1 | i | i | i | i | 98 | i
N#Cc1ccccc1C=NNc1nc(-c2ccccc2)c2cc(Br)ccc2n1 | nt | nt | nt | i | nt | nt
O=C(COc1ccccc1)N/N=C/c1sc(=O)n(Cc2cccc(C(=O)O)c2)c1Cl | i | i | i | nt | 96 | i
Cc1nn(Cc2ccc([N+](=O)[O-])cc2)c(=O)n1-c1ccc(Cl)cc1 | i | i | i | i | i | i
Cn1cnnc1SCC(=O)Nc1ccc(S(N)(=O)=O)cc1 | ? | i | i | i | 93.5 | i
Cc1ccc(S(=O)(=O)NN=Cc2ccc(OCC(=O)NC(C)C)cc2)cc1 | nt | nt | nt | 28 | nt | nt
CCn1c(SC(=O)NC2CCCCC2)nnc1-c1cccs1 | i | 46.9 | i | i | i | i
Cc1onc(-c2ccccc2Cl)c1C(=O)Nc1ccccc1C(N)=O | i | i | i | i | i | i
Nc1nncn1C(=O)c1c(Cl)cccc1Cl | i | i | i | i | i | i
COc1ccc(NC(=O)CC2C(=O)N(c3ccc(Cl)cc3)C(=S)N2CCc2ccncc2)cc1 (stereo unspecified) | i | i | i | i | i | i
COc1cc(-c2nc3ccc4ccccc4c3c3c2CCC3)cc(OC)c1O | i | i | i | i | i | i
CCCCCCOC(=O)C1=C(C)NC(=O)NC1c1ccc(O)cc1 (stereo unspecified) | i | i | i | i | i | i
SMILES | Rtt109 Vps75 | PfM18AAP inh | FAS TE block | UCH37 inh | ALR inh | HDAC3 inhib
Cc1[nH]c2ccccc2c1/C=N/Nc1nncn1N | i | 60.9 | i | nt | i | i
Cc1ccccc1/C=N/n1c(COc2ccccc2)n[nH]c1=S | i | i | i | nt | i | i
COc1cc(/C=C(\C#N)C(=O)NCC2CCCO2)c([N+](=O)[O-])cc1OC (stereo unspecified) | i | 30.3 | i | i | i | i
Cc1oc(-c2ccccc2F)nc1CS(=O)CC(=O)NCc1cccs1 (stereo unspecified) | i | i | i | i | 100 | nt
CCOC(=O)/C(=N\Nc1cccc(C(F)(F)F)c1)N(CCOC)CCOC | i | i | i | nt | 97 | i
COCCn1nnnc1C(c1ccccc1)N1CCN(c2ccccc2)CC1 (stereo unspecified) | i | i | i | i | 97 | i
CCOC(=O)CSc1nc(N2CCOCC2)c2c(c1C#N)CC(C)(C)N(C)C2 | i | i | i | i | 100 | i
N#C/C(=C\c1ccccc1C(F)(F)F)C(=O)Nc1ccccc1 | i | i | i | i | 90 | i
COc1cc(OC)cc(C(=O)NNC(=S)NC(=O)c2cccnc2)c1 | i | i | i | i | 98 | ?
COc1ccc(NC2CCCN(C(=O)COc3ccc(Cl)cc3C)C2)cc1OC (stereo unspecified) | i | i | i | i | 96 | i
CCn1c(N)c(C(=O)NCCOC)sc1=S | i | i | i | i | 100 | i
CCN(CC)S(=O)(=O)c1cccc(-c2cn3cccnc3n2)c1 | i | i | i | i | 98.7 | nt
Cc1ccc(C=NNC(=O)Cc2c(F)cccc2Cl)s1 | nt | nt | nt | i | nt | nt
Cc1c(Cc2ccccc2)c(=O)oc2cc(OC(=O)c3ccccc3)ccc12 | i | i | i | i | nt | i
CN(C)C(=O)CCc1ccc2c3c([nH]c2c1)[C@]1(CCC2CCCC2)[C@@H](C(=O)N2CCOCC2)C[C@H](CC(=O)NCCc2ccccn2)C(=O)N1CC3 | i | nt | i | i | nt | nt
Fc1cc2ncn(Cc3ccccc3)c2cc1F | i | i | i | 24.9 | i | i
O=C(CSc1ccccn1)N1CCN(C(=O)CSc2ccccn2)CC1 | i | nt | i | i | i | i
CSC(=NC#N)N1CCN(c2ccccc2)CC1 | i | i | i | i | 76.2 | i
Cc1cc(C(=O)NN=Cc2cccc([N+](=O)[O-])c2)c(C)o1 | nt | nt | nt | i | nt | nt
CN(CC(=O)Nc1ccccc1Cl)C(=O)COC(=O)c1cccs1 | i | nt | i | i | i | ?
C/C(O)=C/c1nc2ccccc2oc1=O | nt | nt | nt | i | nt | nt
Cc1ccc(C=c2sc3nc(-c4ccccc4Br)nn3c2=O)o1 | nt | nt | nt | i | nt | nt
COc1cc(/C(C)=N/NC(=O)CSc2nnc(C)s2)ccc1O | i | i | i | nt | 95 | i
O=C(NN=Cc1ccccn1)c1ccc(NC(=O)c2cccc([N+](=O)[O-])c2)cc1 | nt | nt | nt | i | nt | nt
CCn1cc(C=NNC(=O)c2ccccc2Cl)cn1 | nt | nt | nt | i | nt | nt
SMILES | Rtt109 Vps75 | PfM18AAP inh | FAS TE block | UCH37 inh | ALR inh | HDAC3 inhib
CCOC(=O)N1CCN(C(=O)CSCC(=O)Nc2nc(-c3cccs3)cs2)CC1 | i | i | i | i | 90 | i
CN(C)c1ccc(/C=N/NC(=O)CCc2c[nH]c3ccccc23)cc1 | i | i | i | nt | 98 | i
CC(C)OC(=O)c1c(NC(=O)CCC(=O)O)sc2c1CCCCC2 | i | i | i | i | i | i
O=[N+]([O-])c1ccc(NN=C2CC3CC=CC23)cc1 (stereo unspecified) | nt | nt | nt | i | nt | nt
Cc1ccc(NC(=O)c2sc3nc(N4CCOCC4)c4c(c3c2N)CCCC4)cc1 | nt | nt | i | nt | nt | nt
COc1ccc(S(=O)(=O)Nc2ccccc2C(=O)Nc2nc(-c3ccc(F)cc3)cs2)cc1OC | i | i | i | i | nt | nt
Cc1occc1C(=O)NNC(=S)Nc1cccc([N+](=O)[O-])c1 | i | i | i | i | 98.0 | i
CC(=O)Nc1ccccc1NC(=O)CC(C)=NNC(=O)c1ccccn1 | nt | nt | nt | i | nt | nt
CC(C)COc1ccc(C(=O)NN=Cc2ccoc2)cc1 | nt | nt | nt | i | nt | nt
